# Assay results taken from ChEMBL document CHEMBL4765247, “Novel mouse GABA uptake inhibitors with enhanced inhibitory activity toward mGAT3/4 and their effect on pain threshold in mice” (Eur J Med Chem, 2020).
# Calls of active or inactive are those of the source.
# Experiments:
# [1] = molecular target: GABA transporter 3 (Mus musculus, Slc6a13); test: Inhibition of mouse GAT3 expressed in HEK293 cell line assessed as inhibition of [3H]GABA uptake measured after 35 mins by liquid scintillation method
# [2] = molecular target: Betaine/GABA transporter BGT1 (Mus musculus, Slc6a12); test: Inhibition of mouse GAT2 expressed in HEK293 cell line assessed as inhibition of [3H]GABA uptake measured after 35 mins by liquid scintillation method
# [3] = Lipophilicity, logP of the compound by UPLC-MS method; assay type: physicochemical; conditions: octanol/water; read-out: logP
# In short: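 LogP measured by UPLC on a BEH C18 column (2.1 × 100 mm, 1.7 µm, with C18 pre-column) coupled to an ESI tandem quadrupole MS. The method was calibrated with reference compounds of established logP values.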
# [4] = molecular target: T1, GABA transporter 4 (Mus musculus, UniProt P31650); test: Inhibition of mouse GAT4 expressed in HEK293 cell line assessed as inhibition of [3H]GABA uptake measured after 35 mins by liquid scintillation method; assay type: cell-based
# T1 sequence (P31650 whole entry): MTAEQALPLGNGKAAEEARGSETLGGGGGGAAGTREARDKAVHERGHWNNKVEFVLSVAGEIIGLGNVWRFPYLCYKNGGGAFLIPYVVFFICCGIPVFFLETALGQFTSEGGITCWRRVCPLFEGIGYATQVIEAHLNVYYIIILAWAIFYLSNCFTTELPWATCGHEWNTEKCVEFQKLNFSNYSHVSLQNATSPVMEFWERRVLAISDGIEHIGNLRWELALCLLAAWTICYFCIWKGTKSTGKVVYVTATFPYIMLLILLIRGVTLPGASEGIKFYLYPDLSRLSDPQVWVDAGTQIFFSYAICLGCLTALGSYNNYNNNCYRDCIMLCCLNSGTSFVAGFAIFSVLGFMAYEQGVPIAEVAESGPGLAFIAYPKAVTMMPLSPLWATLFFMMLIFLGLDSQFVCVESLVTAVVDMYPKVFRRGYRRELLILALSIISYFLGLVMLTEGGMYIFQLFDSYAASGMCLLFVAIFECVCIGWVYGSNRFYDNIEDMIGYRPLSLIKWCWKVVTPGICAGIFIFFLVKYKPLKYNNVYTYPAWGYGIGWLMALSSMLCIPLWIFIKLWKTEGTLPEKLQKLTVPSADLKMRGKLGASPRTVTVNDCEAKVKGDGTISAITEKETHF
# In short: (§1)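 Otherwise, the remaining uptake at 100 µM is reported as a percentage. Values without SEM come from a single triplicate experiment.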
# [5] = molecular target: Sodium- and chloride-dependent GABA transporter 1 (Mus musculus) (UniProt P31648); test: Displacement of [3H]NO711 from mouse GAT1 expressed in HEK293 cells at 100 uM measured after 40 mins of incubation by LC-ESI-MS-MS method; assay type: cell-based; conditions: in the assay text read “NO711” for “[3H]NO711”
# In short: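 Competitive MS Binding Assay for mGAT1 using NO-711 as a nonlabeled marker, quantified by LC–ESI–MS–MS. Compounds were screened at 100 µM. […] Otherwise, the percentage of remaining binding at 100 µM is given.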
# [6] = test system: BGT1 (Mus musculus, Slc6a12); test: Inhibition of mouse GAT2 expressed in HEK293 cell line assessed as residual [3H]GABA uptake at 100 uM measured after 35 mins by liquid scintillation method
# [7] = molecular target: Sodium- and chloride-dependent GABA transporter 1 (Mus musculus) (UniProt P31648); test: Inhibition of mouse GAT1 expressed in HEK293 cell line assessed as inhibition of [3H]GABA uptake at 100 uM measured after 35 mins by liquid scintillation method; values are per cent of control
# [8] = molecular target: T2, Sodium- and chloride-dependent GABA transporter 1 (Mus musculus, UniProt P31648); test: Inhibition of mouse GAT1 expressed in HEK293 cell line assessed as inhibition of [3H]GABA uptake measured after 35 mins by liquid scintillation method; assay type: cell-based
# In short: as §1
# [9] = molecular target: T2, Sodium- and chloride-dependent GABA transporter 1; test: Displacement of unlabelled NO711 from mouse GAT1 expressed in HEK293 cells measured after 40 mins of incubation by LC-ESI-MS-MS method
# [10] = test system: Mus musculus; test: Antiallodynic activity in STZ-induced diabetic neuropathy pain Albino Swiss mouse model assessed as reduced tactile allodynia at 5 mg/kg, ip administered after 3 weeks of STZ stimulation and measured after 1 hr by von Frey test; assay type: functional, organism-based
# In short: (§2)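 STZ given i.p. to induce type I diabetes in mice. About 3 weeks (21 days) later, test doses of 5, 10 and 30 mg/kg were given i.p. Von Frey tactile allodynia was read 1 h after dosing as the mean force needed to elicit paw withdrawal (n=10). Results are mean ± SEM, analysed by one-way ANOVA with Tukey's test against pre-drug force and normoglycemic controls.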
# [11] = test system: Mus musculus; test: Antiallodynic activity in STZ-induced diabetic neuropathy pain Albino Swiss mouse model assessed as reduced tactile allodynia at 10 mg/kg, ip administered after 3 weeks of STZ stimulation and measured after 1 hr by von Frey test; assay type: functional, organism-based
# In short: as §2
# [12] = test system: Mus musculus; test: Antiallodynic activity in STZ-induced diabetic neuropathy pain Albino Swiss mouse model assessed as reduced tactile allodynia at 30 mg/kg, ip administered after 3 weeks of STZ stimulation and measured after 1 hr by von Frey test; assay type: functional, organism-based
# In short: as §2
# [13] = test system: Mus musculus; test: Antihyperalgesic activity in STZ-induced diabetic neuropathy pain Albino Swiss mouse model assessed as reduced heat nociceptive threshold at 10 mg/kg, ip administered after 3 weeks of STZ stimulation and measured after 1 hr by hot plate method; assay type: functional, organism-based
# In short: (§3)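 Heat hyperalgesia in STZ-diabetic neuropathic mice (3 weeks after i.p. STZ) was measured on a hot plate 1 h after i.p. dosing. The readout was latency to pain reaction, comparing pre-drug and post-drug values (n=9-10). Results are mean ± SEM, analysed by one-way ANOVA with Tukey's post hoc test against normoglycemic controls.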
# [14] = test system: Mus musculus; test: Antihyperalgesic activity in STZ-induced diabetic neuropathy pain Albino Swiss mouse model assessed as reduced heat nociceptive threshold at 30 mg/kg, ip administered after 3 weeks of STZ stimulation and measured after 1 hr by hot plate method; assay type: functional, organism-based
# In short: as §3
# [15] = test system: Mus musculus; test: Antiallodynic activity in oxaliplatin-induced […] neuropathy pain Albino Swiss mouse model assessed as reduced acute-phase tactile allodynia at 30 mg/kg, ip administered after 3 hrs of oxaliplatin stimulation and measured after 1 hr by von Frey test; assay type: functional, organism-based
# In short: (§4)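 Oxaliplatin-induced peripheral neuropathy in mice was tested in the acute and late phases. Compounds were given i.p. and tactile allodynia was read 1 h later by von Frey as the mean force to elicit paw withdrawal (n=7-10). Results are mean ± SEM, analysed by one-way ANOVA with Tukey's test against pre-drug force and non-neuropathic controls.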
# [16] = test system: Mus musculus; test: Antiallodynic activity in oxaliplatin-induced […] neuropathy pain Albino Swiss mouse model assessed as reduced late-phase tactile allodynia at 30 mg/kg, ip administered after 7 days of oxaliplatin stimulation by van Frey test; assay type: functional, organism-based
# In short: as §4
# [17] = test system: Mus musculus; test: Antihyperalgesic activity in oxaliplatin-induced […] acute neuropathy pain Albino Swiss mouse model assessed as reduction in cold allodynia at 30 mg/kg, ip administered after 3 hrs of oxaliplatin stimulation by cold plate method; assay type: functional, organism-based
# In short: (§5)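 For cold allodynia, oxaliplatin-treated mice were placed on a cold plate in the acute and late phases of neuropathy after i.p. dosing. The readout was mean latency to pain reaction (n=7-10). Results are mean ± SEM, analysed by one-way ANOVA with Tukey's post hoc test against non-neuropathic controls.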
# [18] = test system: Mus musculus; test: Antihyperalgesic activity in oxaliplatin-induced […] late neuropathy pain Albino Swiss mouse model assessed as reduction in cold allodynia at 30 mg/kg, ip administered after 7 days of oxaliplatin stimulation by cold plate method; assay type: functional, organism-based
# In short: as §5
# [19] = test system: Mus musculus; test: Antihyperalgesic activity in oxaliplatin-induced […] acute neuropathy pain Albino Swiss mouse model assessed as reduction in cold allodynia at 10 mg/kg, ip administered after 3 hrs of oxaliplatin stimulation by cold plate method; assay type: functional, organism-based
# In short: as §5
# [20] = test system: Mus musculus; test: Antihyperalgesic activity in oxaliplatin-induced […] late neuropathy pain Albino Swiss mouse model assessed as reduction in cold allodynia at 10 mg/kg, ip administered after 7 days of oxaliplatin stimulation by cold plate method; assay type: functional, organism-based
# In short: as §5
# [21] = test system: Mus musculus; test: Antiallodynic activity in oxaliplatin-induced peripheral neuropathy pain Albino Swiss mouse model assessed as reduced late-phase tactile allodynia at 30 mg/kg, ip administered after […] of oxaliplatin stimulation and measured after 1 hr by van Frey test
# [22] = test system: Mus musculus; test: Antiallodynic activity in oxaliplatin-induced peripheral neuropathy pain Albino Swiss mouse model assessed as reduced acute-phase tactile allodynia at 10 mg/kg, ip administered after 3 hrs of oxaliplatin stimulation and measured after 1 hr by von Frey test
# [23] = molecular target: T2, Sodium- and chloride-dependent GABA transporter 1; test: Inhibition of mouse GTA 1 receptor
# [24] = molecular target: T3, GABA transporter 3 (Mus musculus, UniProt P31649); test: Inhibition of mouse GTA 3 receptor
# T3 sequence (P31649 whole entry): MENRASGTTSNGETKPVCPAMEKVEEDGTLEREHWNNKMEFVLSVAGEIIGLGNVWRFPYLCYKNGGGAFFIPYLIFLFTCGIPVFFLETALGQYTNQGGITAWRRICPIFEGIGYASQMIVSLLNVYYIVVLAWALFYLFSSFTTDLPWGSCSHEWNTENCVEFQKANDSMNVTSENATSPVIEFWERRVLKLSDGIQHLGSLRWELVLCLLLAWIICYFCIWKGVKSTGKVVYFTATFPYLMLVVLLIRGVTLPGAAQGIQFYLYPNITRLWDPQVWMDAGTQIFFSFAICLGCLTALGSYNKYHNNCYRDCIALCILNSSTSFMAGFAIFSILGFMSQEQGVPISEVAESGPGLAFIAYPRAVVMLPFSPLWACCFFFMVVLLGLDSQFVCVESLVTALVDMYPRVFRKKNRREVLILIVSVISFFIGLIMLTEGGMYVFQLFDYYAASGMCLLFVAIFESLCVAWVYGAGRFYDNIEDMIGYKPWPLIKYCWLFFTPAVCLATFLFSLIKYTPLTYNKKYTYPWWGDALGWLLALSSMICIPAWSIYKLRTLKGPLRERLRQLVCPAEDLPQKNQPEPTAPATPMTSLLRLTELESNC
# [25] = molecular target: T1, GABA transporter 4; test: Inhibition of mouse GTA4 receptor
smiles,measurement,setting,value
COc1ccc(C(OCCN2CCC[C@H](C(=O)O)C2)(c2ccc(OC)cc2)c2ccc(OC)cc2C)cc1,pIC50,[1],4.85
same,pIC50,[2],4.12
Cc1ccsc1C(=CCCN(C)C(CCO)C(=O)N1CCOCC1)c1sccc1C (configuration not stated),logP,[3],4.75
same,IC50,[4],33.1 µM
same,residual activity,[5],84%
same,residual activity,[6],76%
same,residual activity,[7],57%
Cc1ccsc1C(=CCCN(C)C(CO)C(=O)NCc1ccc(F)cc1)c1sccc1C (configuration not stated),IC50,[8],15.1 µM
same,logP,[3],6.45
same,IC50,[4],17 µM
same,Ki,[9],51.3 µM
Cc1ccsc1C(=CCCN(C)C(CO)C(=O)NCc1ccc(Cl)cc1)c1sccc1C (configuration not stated),IC50,[8],20.4 µM
same,Activity,[10],inactive
same,Activity,[11],inactive
same,Activity,[12],Active
same,Activity,[13],inactive
same,Activity,[14],inactive
same,Activity,[15],Active
same,Activity,[16],Active
same,Activity,[17],inactive
same,Activity,[18],inactive
same,logP,[3],6.47
same,IC50,[4],9.55 µM
same,residual activity,[5],66%
Cc1ccsc1C(=CCCN(C)C(CO)C(=O)NCc1ccccc1Cl)c1sccc1C (configuration not stated),IC50,[4],77.6 µM
same,residual activity,[5],96%
same,residual activity,[6],65%
same,residual activity,[7],61%
Cc1ccsc1C(=CCCN(C)[C@@H](CCO)C(=O)NCc1ccccc1Cl)c1sccc1C,Ki,[9],38 µM
Cc1ccsc1C(=CCCN(C)C(CCO)C(=O)NCc1ccccc1Cl)c1sccc1C (configuration not stated),IC50,[8],13.8 µM
same,Activity,[10],inactive
same,Activity,[11],Active
same,Activity,[12],Active
same,Activity,[13],inactive
same,Activity,[14],inactive
same,Activity,[15],Active
same,Activity,[16],Active
same,Activity,[19],inactive
same,Activity,[17],inactive
same,Activity,[20],inactive
same,Activity,[18],inactive
same,logP,[3],6.23
same,IC50,[4],5.75 µM
same,residual activity,[5],77%
same,Activity,[21],Active
same,Activity,[22],Active
O=C1Nc2ccc(-c3cccs3)cc2C1=O,IC50,[23],> 1000 µM
same,IC50,[24],182 µM
same,IC50,[25],6.31 µM
Cc1ccc(CNC(=O)C(CO)N(C)CCC=C(c2sccc2C)c2sccc2C)cc1 (configuration not stated),IC50,[8],20 µM
same,IC50,[4],9.55 µM
same,Ki,[9],38.9 µM
